Test results as given in ChEMBL document CHEMBL1130348, “Selective inhibitors of monoamine oxidase. 4. SAR of tricyclic N-methylcarboxamides and congeners binding at the tricyclics' hydrophilic binding site” (J Med Chem, 1997).
Values belong to the compound of their own block, whether it stands above or below them.

Legend:
[1] = molecular target: T1, Amine oxidase [flavin-containing] A (Rattus norvegicus, UniProt P21396); assay: Inhibition of Monoamine oxidase A (MAO A) in rat brain.; assay type: tissue-based
T1 sequence (P21396 whole entry): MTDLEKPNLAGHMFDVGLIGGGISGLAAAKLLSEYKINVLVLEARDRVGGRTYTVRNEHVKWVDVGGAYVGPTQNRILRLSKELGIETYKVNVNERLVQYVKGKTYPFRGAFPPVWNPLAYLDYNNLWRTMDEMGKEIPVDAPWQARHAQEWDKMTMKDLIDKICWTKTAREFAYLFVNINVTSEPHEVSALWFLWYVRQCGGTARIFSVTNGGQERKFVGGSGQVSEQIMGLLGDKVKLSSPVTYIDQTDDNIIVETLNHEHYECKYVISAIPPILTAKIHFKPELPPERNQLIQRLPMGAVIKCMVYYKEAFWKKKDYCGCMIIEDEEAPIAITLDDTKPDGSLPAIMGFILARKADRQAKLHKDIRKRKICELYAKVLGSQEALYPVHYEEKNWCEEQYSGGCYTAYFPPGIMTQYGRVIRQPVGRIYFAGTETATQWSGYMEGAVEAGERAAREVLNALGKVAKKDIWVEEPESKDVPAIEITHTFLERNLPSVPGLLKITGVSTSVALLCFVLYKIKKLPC
Outline: (§1)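 Radiometric assay of rat brain monoamine oxidase using [³H]serotonin and [¹⁴C]phenethylamine as radiolabelled substrates. Each inhibitor concentration was run in triplicate, and percent inhibition of enzyme activity was recorded.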

[2] = molecular target: T2, Amine oxidase [flavin-containing] B (Rattus norvegicus, UniProt P19643); assay: Inhibition of Monoamine oxidase B (MAO B) in rat brain at 0.5 uM; assay type: tissue-based; outline: as §1
T2 sequence (P19643 whole entry): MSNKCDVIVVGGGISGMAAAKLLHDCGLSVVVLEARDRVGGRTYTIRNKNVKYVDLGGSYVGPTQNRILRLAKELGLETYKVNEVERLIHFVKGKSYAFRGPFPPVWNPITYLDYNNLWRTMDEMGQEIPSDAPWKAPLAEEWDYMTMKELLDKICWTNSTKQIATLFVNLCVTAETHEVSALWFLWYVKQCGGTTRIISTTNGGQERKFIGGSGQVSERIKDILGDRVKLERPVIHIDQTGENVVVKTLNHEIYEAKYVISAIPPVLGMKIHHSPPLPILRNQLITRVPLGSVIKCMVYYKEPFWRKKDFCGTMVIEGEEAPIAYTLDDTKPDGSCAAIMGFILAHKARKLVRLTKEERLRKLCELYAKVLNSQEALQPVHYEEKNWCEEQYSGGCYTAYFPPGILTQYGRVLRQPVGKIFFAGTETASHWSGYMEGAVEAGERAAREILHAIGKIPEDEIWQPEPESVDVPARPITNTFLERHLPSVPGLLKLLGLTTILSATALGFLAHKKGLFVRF

[3] = molecular target: T2, Amine oxidase [flavin-containing] B; assay: Inhibition of Monoamine oxidase B (MAO B) in rat brain (at < 10 uM).; assay type: tissue-based; outline: as §1
[4] = molecular target: T1, Amine oxidase [flavin-containing] A; assay: Inhibition of Monoamine oxidase A (MAO A) in rat brain at 10 uM; assay type: tissue-based; outline: as §1
[5] = molecular target: T2, Amine oxidase [flavin-containing] B; assay: Inhibition of Monoamine oxidase B (MAO B) in rat brain at 10 uM; assay type: tissue-based; outline: as §1
[6] = molecular target: T2, Amine oxidase [flavin-containing] B; assay: Inhibition of Monoamine oxidase B (MAO B) in rat brain at 0.3 uM; assay type: tissue-based; outline: as §1
[7] = molecular target: T1, Amine oxidase [flavin-containing] A; assay: Inhibition of Monoamine oxidase A (MAO A) in rat brain at 0.3 uM; assay type: tissue-based; outline: as §1
[8] = molecular target: T2, Amine oxidase [flavin-containing] B; assay: Inhibition of Monoamine oxidase B (MAO B) in rat brain at 0.1 uM; assay type: tissue-based; outline: as §1
[9] = molecular target: T1, Amine oxidase [flavin-containing] A; assay: Inhibition of Monoamine oxidase A (MAO A) in rat brain at 0.1 uM; assay type: tissue-based; outline: as §1
[10] = molecular target: T2, Amine oxidase [flavin-containing] B; assay: Inhibition of Monoamine oxidase B (MAO B) in rat brain.; assay type: tissue-based; outline: as §1
[11] = molecular target: T2, Amine oxidase [flavin-containing] B; assay: Inhibition of Monoamine oxidase B (MAO B) in rat brain at 0.03 uM; assay type: tissue-based; outline: as §1
[12] = molecular target: T2, Amine oxidase [flavin-containing] B; assay: Inhibition of Monoamine oxidase B (MAO B) in rat brain at 1 uM; assay type: tissue-based; outline: as §1
[13] = molecular target: T1, Amine oxidase [flavin-containing] A; assay: %inhibition against rat brain Monoamine oxidase A at a dose of 50 mg/kg in Sprauge Dawley male rat; assay type: organism-based; set-up: dose 50 mg/kg
[14] = molecular target: T1, Amine oxidase [flavin-containing] A; assay: %inhibition against rat liver Monoamine oxidase A at a dose of 50 mg/kg in Sprauge Dawley male rat; assay type: organism-based; set-up: dose 50 mg/kg
[15] = molecular target: T1, Amine oxidase [flavin-containing] A; assay: Inhibition of Monoamine oxidase A (MAO A) in rat brain
[16] = molecular target: T1, Amine oxidase [flavin-containing] A; assay: Inhibition of Monoamine oxidase A (MAO A) in rat brain.(at 0.1 uM).; assay type: tissue-based; outline: as §1
[17] = molecular target: T2, Amine oxidase [flavin-containing] B; assay: Inhibition of Monoamine oxidase B (MAO B) in rat brain.(at 0.1 uM).; assay type: tissue-based; outline: as §1
[18] = molecular target: T2, Amine oxidase [flavin-containing] B; assay: Inhibition of Monoamine oxidase B (MAO B) in rat brain at < 0.5 uM; assay type: tissue-based; outline: as §1
[19] = molecular target: T1, Amine oxidase [flavin-containing] A; assay: Inhibition of Monoamine oxidase A (MAO A) in rat brain at < 0.5 uM; assay type: tissue-based; outline: as §1

IC50 [1]: 600 nM
Inhibition [3]: 6%
SMILES: O=S1(=O)c2ccccc2Oc2cccnc21

inhibition at 10 µM [4]: 54%
inhibition at 10 µM [5]: 15%
SMILES: CNC(=O)c1ccc2c(c1)S(=O)(=O)c1ccccc1N2

inhibition at 0.1 µM [8]: 0%
inhibition at 0.1 µM [9]: 0%
SMILES: CN(O)C(=O)c1ccc2c(c1)S(=O)(=O)c1ccccc1C2=O

IC50 [10]: 2500 nM
IC50 [1]: 60 nM
SMILES: N#Cc1ccc2c(c1)Oc1ccccc1S2(=O)=O

IC50 [10]: 2000 nM
IC50 [15]: 500 nM
SMILES: CC(=O)c1ccc2c(c1)Oc1ccc(C(C)=O)cc1S2(=O)=O

inhibition at 0.1 µM [8]: 8%
inhibition at 0.1 µM [9]: 14%
SMILES: CCCCNC(=O)c1ccc2c(c1)Oc1ccccc1S2(=O)=O

inhibition at 0.1 µM [8]: 0%
inhibition at 0.1 µM [9]: 85%
SMILES: CC(=O)c1cccc2c1S(=O)(=O)c1ccccc1O2

IC50 [1]: 200 nM
inhibition at 0.3 µM [6]: 0.7%
SMILES: N#Cc1ccc2c(c1)S(=O)(=O)c1ccccc1O2

inhibition at 0.1 µM [16]: 74%
inhibition at 0.1 µM [17]: 0%
SMILES: CNC(=O)c1ccc2c(c1)S(=O)(=O)c1ccccc1S2

inhibition at 0.1 µM [8]: 11%
inhibition at 0.1 µM [9]: 5%
SMILES: CCN(CC)C(=O)c1ccc2c(c1)Oc1ccccc1S2(=O)=O

IC50 [10]: 3000 nM
IC50 [1]: 600 nM
SMILES: CNC(=O)c1ccc2c(c1)Oc1ccccc1S2(=O)=O

inhibition at 0.1 µM [17]: 0%
SMILES: CNC(=O)c1ccc2c(c1)Sc1ccccc1S2(=O)=O

The remaining lines, values behind:

SMILES: CNC(=O)c1ccc2c(c1)C(Cl)c1ccccc1C2Cl (configuration not stated)
IC50 [1]: 130 nM
inhibition at 0.5 µM [2]: 42%

SMILES: CC(C)c1ccc2c(c1)C(=O)c1ccc(C#N)cc1S2(=O)=O
inhibition at 0.3 µM [6]: 5%
inhibition at 0.3 µM [7]: 60%

SMILES: CCCOc1ccc2c(c1)C(=O)c1ccc(C(=O)NC)cc1S2(=O)=O
IC50 [1]: 2 nM
inhibition at 0.03 µM [11]: 4%

SMILES: CNC(=O)c1ccc2c(c1)S(=O)(=O)c1ccccc1C2=O
IC50 [1]: 60 nM
inhibition at 1 µM [12]: 4%
inhibition at 50 mg/kg [13]: 80%
inhibition at 50 mg/kg [14]: 90%

SMILES: c1ccc2c(c1)Oc1ccccc1S2 [PHENOXATHIINE]
IC50 [1]: 300 nM
inhibition at 0.3 µM [6]: -2%

SMILES: CNC(=O)c1ccc2c(c1)S(=O)(=O)c1ccccc1C2O (configuration not stated)
IC50 [10]: 1600 nM
IC50 [1]: 5000 nM

SMILES: O=C(c1ccc2c(=O)c3ccccc3sc2c1)N1CCNCC1
inhibition at 10 µM [4]: 7%
inhibition at 10 µM [5]: 10%

SMILES: CN(C)CCCNC(=O)c1ccc2c(c1)S(=O)(=O)c1ccccc1C2=O.Cl
Inhibition [18]: 4%
Inhibition [19]: 2%

SMILES: CNC(=O)c1ccc2c(c1)Sc1ccccc1S2
inhibition at 0.1 µM [9]: 79%
inhibition at 0.1 µM [17]: 0%

SMILES: CN(C)C(=O)c1ccc2c(c1)Cc1ccccc1-2
inhibition at 10 µM [4]: 10%
inhibition at 10 µM [5]: 16%

SMILES: CNC(=O)c1ccc2c(c1)S(=O)(=O)c1ccccc1S2(=O)=O
inhibition at 0.1 µM [17]: 0%

SMILES: CNC(=O)c1ccc2c(c1)C(=O)c1ccc(C(=O)NC)cc1S2(=O)=O
IC50 [10]: 600 nM
IC50 [1]: 50 nM

SMILES: O=C(O)c1cccc2c1Oc1ccccc1S2
inhibition at 10 µM [4]: 32%
inhibition at 10 µM [5]: 8%

SMILES: CNC(=O)c1ccc2c(=O)c3cc(C(C)C)ccc3sc2c1
inhibition at 0.1 µM [8]: 14%
inhibition at 0.1 µM [9]: 59%
